Results reported in ChEMBL document CHEMBL1138569, “A facile synthesis of novel biologically active 4-hydroxy-N'-(benzylidene)-2H-benzo[e][1,2]thiazine-3-carbohydrazide 1,1-dioxides” (2009).
Calls of active or inactive are those of the source. The rule behind the calls is not given here.

What was measured:
[1] = system: Salmonella enterica subsp. enterica serovar Typhi str. CT18; test: Antibacterial activity against Salmonella typhi at 1 mg/ml by agar well diffusion method; type: functional; details: for zone of inhibition at 1000 µg/mL: read-out: IZ
How it was run: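 Agar well diffusion against Salmonella typhi. Samples were dissolved in DMSO at 1 mg per ml and applied to 6 mm diameter wells. A solvent-only well served as control. Activity was read as inhibition zone diameter in mm.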

Bacillus subtilis [2] = test: Antibacterial activity against Bacillus subtilis at 1 mg/ml by agar well diffusion method; type: functional, organism-based
How it was run: (§1)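 Agar well diffusion; compounds loaded into 6 mm wells at 1 mg per ml DMSO, with a DMSO-only (0) control. Read-out: inhibition zone diameter (mm).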

Shigella flexneri [3] = test: Antibacterial activity against Shigella flexneri at 1 mg/ml by agar well diffusion method; type: functional; details: for zone of inhibition at 1000 µg/mL: read-out: IZ; how it was run: as §1
Escherichia coli [4] = test: Antibacterial activity against Escherichia coli at 1 mg/ml by agar well diffusion method; type: functional, organism-based; how it was run: as §1
[5] = system: Radical scavenging activity; test: Antioxidant activity assessed as DPPH radical scavenging activity after 30 mins; type: functional; set-up: concentration or dose not given beside the values
How it was run: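 Test sample (0.5 mM stock in DMSO, 5 µL) mixed with 95 µL DPPH in ethanol and incubated at 37 °C for 30 min. Absorbance read at 515 nm. Percent radical scavenging calculated against a DMSO-containing control; 3-tert-butyl-4-hydroxyanisole used as reference.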

Staphylococcus aureus [6] = test: Antibacterial activity against Staphylococcus aureus at 1 mg/ml by agar well diffusion method; type: functional; details: for zone of inhibition at 1000 µg/mL: read-out: IZ; how it was run: as §1
Pseudomonas aeruginosa [7] = test: Antibacterial activity against Pseudomonas aeruginosa at 1 mg/ml by agar well diffusion method; type: functional, organism-based; how it was run: as §1
[8] = system: Salmonella enterica subsp. enterica serovar Typhi str. CT18; test: Antibacterial activity against Salmonella typhi at 10 ug/disk by agar well diffusion method; type: functional; details: read-out: IZ
How it was run: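 Agar well diffusion against Salmonella typhi, using the reference antibiotic imipenem applied at 10 µg per disc alongside 6 mm sample wells. Activity was read as inhibition zone diameter in mm.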

Escherichia coli [9] = test: Antibacterial activity against Escherichia coli at 10 ug/disk by agar well diffusion method; type: functional; details: read-out: IZ
How it was run: (§2)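 Agar well diffusion with imipenem as the standard at 10 µg per disc, run alongside 6 mm wells and a DMSO-only control. Read-out: inhibition zone diameter (mm).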

Pseudomonas aeruginosa [10] = test: Antibacterial activity against Pseudomonas aeruginosa at 10 ug/disk by agar well diffusion method; type: functional; details: read-out: IZ; how it was run: as §2
Staphylococcus aureus [11] = test: Antibacterial activity against Staphylococcus aureus at 10 ug/disk by agar well diffusion method; type: functional; details: read-out: IZ; how it was run: as §2
Bacillus subtilis [12] = test: Antibacterial activity against Bacillus subtilis at 10 ug/disk by agar well diffusion method; type: functional; details: read-out: IZ; how it was run: as §2
Shigella flexneri [13] = test: Antibacterial activity against Shigella flexneri at 10 ug/disk by agar well diffusion method; type: functional; details: read-out: IZ; how it was run: as §2

SMILES	zone of inhibition at 1000 µg/mL [1]	inhibition zone (IZ) (Bacillus subtilis [2])	inhibition zone (IZ) (Shigella flexneri [3])	inhibition zone (IZ) (Escherichia coli [4])	Activity [5]	zone of inhibition at 1000 µg/mL (Staphylococcus aureus [6])	inhibition zone (IZ) (Pseudomonas aeruginosa [7])	inhibition zone (IZ) [1]	zone of inhibition at 1000 µg/mL (Shigella flexneri [3])	inhibition zone (IZ) (Staphylococcus aureus [6])	zone of inhibition at 10 µg/disc [8]	zone of inhibition at 10 µg/disc (Escherichia coli [9])	zone of inhibition at 10 µg/disc (Pseudomonas aeruginosa [10])	zone of inhibition at 10 µg/disc (Staphylococcus aureus [11])	zone of inhibition at 10 µg/disc (Bacillus subtilis [12])	zone of inhibition at 10 µg/disc (Shigella flexneri [13])
O=C(N/N=C/c1ccccc1[N+](=O)[O-])C1=C(O)c2ccccc2S(=O)(=O)N1	11 mm	inactive	inactive	inactive	37.3%	10 mm	inactive									
O=C(N/N=C/c1ccc(Cl)cc1Cl)C1=C(O)c2ccccc2S(=O)(=O)N1		inactive		inactive	43.8%		inactive	inactive	10 mm	inactive						
COc1ccc(/C=N/NC(=O)C2=C(O)c3ccccc3S(=O)(=O)N2)cc1O		inactive		inactive	42.9%	10 mm	inactive	inactive	10 mm							
COc1ccc(O)c(C(C)(C)C)c1.COc1ccc(O)cc1C(C)(C)C		inactive	inactive	inactive	92.6%		inactive	inactive		inactive						
O=C(N/N=C/c1ccccc1)C1=C(O)c2ccccc2S(=O)(=O)N1		inactive	inactive	inactive	37.6%		inactive	inactive		inactive						
COc1ccc(/C=N/NC(=O)C2=C(O)c3ccccc3S(=O)(=O)N2)c(OC)c1		inactive	inactive	inactive	68.2%		inactive	inactive		inactive						
COc1ccc(/C=N/NC(=O)C2=C(O)c3ccccc3S(=O)(=O)N2)cc1		inactive	inactive	inactive	43.7%	12 mm	inactive	inactive								
COc1ccc(/C=N/NC(=O)C2=C(O)c3ccccc3S(=O)(=O)N2)c(OC)c1OC		inactive		inactive	43.6%	21 mm	inactive	inactive	22 mm							
C[C@@H](O)[C@H]1C(=O)N2C(C(=O)O)=C(SCCNC=N)C[C@H]12 [IMIPENEM ANHYDROUS]											30 mm	30 mm	32 mm	26 mm	36 mm	37 mm
O=C(N/N=C/c1ccc(Cl)cc1)C1=C(O)c2ccccc2S(=O)(=O)N1		inactive	inactive	inactive	21.2%		inactive	inactive		inactive						
O=C(N/N=C/c1ccccc1O)C1=C(O)c2ccccc2S(=O)(=O)N1		inactive	inactive	inactive	40.7%		inactive	inactive		inactive						
O=C(N/N=C/c1ccc([N+](=O)[O-])cc1)C1=C(O)c2ccccc2S(=O)(=O)N1	26 mm	inactive	inactive	inactive	30.9%		inactive			inactive						
COc1cc(/C=N/NC(=O)C2=C(O)c3ccccc3S(=O)(=O)N2)ccc1O		inactive	inactive	inactive	35%	15 mm	inactive	inactive								
COc1ccc(/C=N/NC(=O)C2=C(O)c3ccccc3S(=O)(=O)N2)cc1OC	11 mm	inactive		inactive	38%		inactive		20 mm	inactive						
O=C(N/N=C/c1cccc(Cl)c1)C1=C(O)c2ccccc2S(=O)(=O)N1		inactive	inactive	inactive	23.8%		inactive	inactive		inactive						
O=C(N/N=C/c1ccccc1Cl)C1=C(O)c2ccccc2S(=O)(=O)N1		inactive	inactive	inactive	57.4%		inactive	inactive		inactive						
O=C(N/N=C/c1ccc(O)cc1O)C1=C(O)c2ccccc2S(=O)(=O)N1	28 mm	inactive	inactive	inactive	65%		inactive			inactive						
